Laboratory results reported in ChEMBL document CHEMBL4715736, “Identification of anticancer agents based on the thieno[2,3-b]pyridine and 1H-pyrazole molecular scaffolds” (2016).

Key:
Assay type in all cases: functional
Details in all cases: read-out: Activity
TK-10 = assay: Growth inhibition of human TK-10 cells assessed as cell growth at 10 uM incubated for 48 hrs by sulforhodamine B assay relative to control
Summary of the method: (§1)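 Run by the NCI Developmental Therapeutics Program as part of its 60-line human tumour panel. Each compound tested at a single 10 µM dose. Growth expressed as % relative to untreated control cells (100%).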

SK-OV-3 = assay: Growth inhibition of human SK-OV-3 cells assessed as cell growth at 10 uM incubated for 48 hrs by sulforhodamine B assay relative to control; summary of the method: as §1
HOP-62 = assay: Growth inhibition of human HOP-62 cells assessed as cell growth at 10 uM incubated for 48 hrs by sulforhodamine B assay relative to control
Summary of the method: (§2)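 Submitted to the NCI Developmental Therapeutics Program for the NCI60 human tumour cell line panel. First screen at a single 10 µM concentration. Read-out is growth relative to untreated control cells set at 100%.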

DU-145 = assay: Growth inhibition of human DU-145 cells assessed as cell growth at 10 uM incubated for 48 hrs by sulforhodamine B assay relative to control
Summary of the method: (§3)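 NCI Developmental Therapeutics Program NCI60 panel. Compounds that were active in the 10 µM one-dose screen went on to dose–response testing. Growth at each concentration is expressed relative to untreated control (100%). GI50 (concentration giving 50% of maximal inhibition of proliferation) and TGI (concentration giving total growth inhibition) were derived from the curves.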

ACHN = assay: Growth inhibition of human ACHN cells assessed as cell growth at 10 uM incubated for 48 hrs by sulforhodamine B assay relative to control
Summary of the method: (§4)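 NCI Developmental Therapeutics Program NCI60 human tumour cell line panel, one-dose primary screen with every compound at 10 µM. Growth is expressed as % of untreated control cells (100%).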

786-0 = assay: Growth inhibition of human 786-0 cells assessed as cell growth at 10 uM incubated for 48 hrs by sulforhodamine B assay relative to control; summary of the method: as §3
NCI-H522 = assay: Growth inhibition of human NCI-H522 cells assessed as cell growth at 10 uM incubated for 48 hrs by sulforhodamine B assay relative to control; summary of the method: as §2
HCT-116 = assay: Growth inhibition of human HCT-116 cells assessed as cell growth at 10 uM incubated for 48 hrs by sulforhodamine B assay relative to control; summary of the method: as §2
NCI-H23 = assay: Growth inhibition of human NCI-H23 cells assessed as cell growth at 10 uM incubated for 48 hrs by sulforhodamine B assay relative to control; summary of the method: as §2
HL-60(TB) = assay: Growth inhibition of human HL-60(TB) cells assessed as cell growth at 10 uM incubated for 48 hrs by sulforhodamine B assay relative to control
Summary of the method: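 Screened by the NCI Developmental Therapeutics Program on its panel of 60 human tumour cell lines. Compounds were first tested at a single 10 µM dose, and compounds active there went to dose-response curves. Growth is expressed relative to untreated control (100%). GI50 (50% of maximal proliferation inhibition) and TGI (total growth inhibition) were derived from the dose-response data.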

HT-29 = assay: Growth inhibition of human HT-29 cells assessed as cell growth at 10 uM incubated for 48 hrs by sulforhodamine B assay relative to control; summary of the method: as §2
SK-MEL-2 = assay: Growth inhibition of human SK-MEL-2 cells assessed as cell growth at 10 uM incubated for 48 hrs by sulforhodamine B assay relative to control; summary of the method: as §1
BT-549 = assay: Growth inhibition of human BT-549 cells assessed as cell growth at 10 uM incubated for 48 hrs by sulforhodamine B assay relative to control; summary of the method: as §4
MDA-MB-468 = assay: Growth inhibition of human MDA-MB-468 cells assessed as cell growth at 10 uM incubated for 48 hrs by sulforhodamine B assay relative to control; summary of the method: as §2
SR = assay: Growth inhibition of human SR cells assessed as cell growth at 10 uM incubated for 48 hrs by sulforhodamine B assay relative to control; summary of the method: as §1
KM12 = assay: Growth inhibition of human KM12 cells assessed as cell growth at 10 uM incubated for 48 hrs by sulforhodamine B assay relative to control; summary of the method: as §2
SK-MEL-28 = assay: Growth inhibition of human SK-MEL-28 cells assessed as cell growth at 10 uM incubated for 48 hrs by sulforhodamine B assay relative to control; summary of the method: as §1
SF-295 = assay: Growth inhibition of human SF-295 cells assessed as cell growth at 10 uM incubated for 48 hrs by sulforhodamine B assay relative to control; summary of the method: as §1
U-251 = assay: Growth inhibition of human U-251 cells assessed as cell growth at 10 uM incubated for 48 hrs by sulforhodamine B assay relative to control; summary of the method: as §1
A549 = assay: Growth inhibition of human A549/ATCC cells assessed as cell growth at 10 uM incubated for 48 hrs by sulforhodamine B assay relative to control; summary of the method: as §3
CAKI-1 = assay: Growth inhibition of human CAKI-1 cells assessed as cell growth at 10 uM incubated for 48 hrs by sulforhodamine B assay relative to control; summary of the method: as §3
M14 = assay: Growth inhibition of human M14 cells assessed as cell growth at 10 uM incubated for 48 hrs by sulforhodamine B assay relative to control; summary of the method: as §2
HCC 2998 = assay: Growth inhibition of human HCC 2998 cells assessed as cell growth at 10 uM incubated for 48 hrs by sulforhodamine B assay relative to control; summary of the method: as §3

| Compound | growth at 10 µM (TK-10) [%] | growth at 10 µM (SK-OV-3) [%] | growth at 10 µM (HOP-62) [%] | growth at 10 µM (DU-145) [%] | growth at 10 µM (ACHN) [%] | growth at 10 µM (786-0) [%] | growth at 10 µM (NCI-H522) [%] | growth at 10 µM (HCT-116) [%] | growth at 10 µM (NCI-H23) [%] | growth at 10 µM (HL-60(TB)) [%] | growth at 10 µM (HT-29) [%] | growth at 10 µM (SK-MEL-2) [%] | growth at 10 µM (BT-549) [%] | growth at 10 µM (MDA-MB-468) [%] | growth at 10 µM (SR) [%] | growth at 10 µM (KM12) [%] | growth at 10 µM (SK-MEL-28) [%] | growth at 10 µM (A549) [%] | growth at 10 µM (M14) [%] | growth at 10 µM (HCC 2998) [%] | further results |
| --- | --- | --- | --- | --- | --- | --- | --- | --- | --- | --- | --- | --- | --- | --- | --- | --- | --- | --- | --- | --- | --- |
| Cc1ccc(S(=O)(=O)n2ccc(-c3ccc(OCCCF)cc3)n2)cc1 | 62.8 | 107 | 108 | 99.3 | 97.4 | 89.6 | 69.5 | 86.1 | 78.7 | 107 | 86.4 | 87.2 | 99.9 | 44.4 | 67.4 | 95 | 85 | 78.8 | 94.7 | 93.9 | growth at 10 µM (SF-295): 83.7%; growth at 10 µM (U-251): 85%; growth at 10 µM (CAKI-1): 63.8% |
| O=S(=O)(c1ccccc1)n1ccc(-c2ccc3c(c2)CCO3)n1 | 76.2 | 104 | 98.8 | 95 | 78.4 | 90.3 | 61.7 | 89.1 | 78.4 | 109 | 92.8 | 86.5 | 96 | 42.4 | 73.3 | 91.9 | 86.2 | 78.8 | 101 | 90.8 | growth at 10 µM (SF-295): 83.3%; growth at 10 µM (U-251): 73.6%; growth at 10 µM (CAKI-1): 75.3% |
| COc1ccc(S(=O)(=O)n2ccc(-c3ccc4c(c3)CCC(C)(C)O4)n2)cc1 | 68.2 | 90.4 | 112 |  | 104 | 67.6 | 55.6 | 68.3 | 59.6 | 60 | 84.5 | 84.4 | 65.5 | 36.6 |  | 81.9 | 98.3 | 74 | 86.5 | 88.9 | growth at 10 µM (SF-295): 47.7%; growth at 10 µM (U-251): 84.2%; growth at 10 µM (CAKI-1): 63.3% |
| Cc1cccc(NC(=O)c2sc3nc4c(cc3c2N)CN(Cc2ccccc2)CC4)c1 | 114 | 105 | 110 | 89.3 | 102 | 91.5 | 114 | 92.6 | 100 | 108 | 100 | 129 | 79 | 94.8 | 95 | 96.4 | 103 | 84.2 | 106 | 104 | growth at 10 µM (SF-295): 110%; growth at 10 µM (U-251): 85.4% |
| CC(C)N1CCc2nc3sc(C(=O)Nc4ccccc4)c(N)c3cc2C1 | 127 | 113 | 94.1 | 110 | 100 | 108 | 104 | 102 | 97.9 | 98.4 | 103 | 114 | 106 | 95.6 | 86.6 | 101 | 108 | 89.8 | 108 | 110 | growth at 10 µM (SF-295): 105%; growth at 10 µM (U-251): 92.7% |
| O=S(=O)(c1ccc(Br)cc1)n1ccc(-c2ccc(OCCCF)cc2)n1 | 70.8 | 106 | 118 | 102 | 94.1 | 85.3 | 79.4 | 78.7 | 80.3 | 95.7 | 89.4 | 96.4 | 110 | 39.8 | 75.2 | 104 | 93.4 | 75.7 | 97.1 | 90.3 | growth at 10 µM (U-251): 90.7%; growth at 10 µM (CAKI-1): 79.3% |
| CC(=O)c1cccc(NC(=O)c2sc3nc4c(cc3c2N)C(=O)CCC4)c1 | 89.3 | 102 | 97.9 | 108 | 103 | 97 | 87.1 | 108 | 98.8 | 102 | 96.9 | 103 | 93.7 | 82.8 | 91.1 | 95.2 | 92.4 | 92.8 | 100 | 97.7 | growth at 10 µM (SF-295): 90.8% |
| CCOc1ccc(-c2cc(N)n(S(=O)(=O)c3ccc(OC)cc3)n2)cc1 | 130 | 114 | 122 | 110 | 102 | 108 | 101 | 96 | 115 | 126 | 105 | 110 | 111 | 87.4 | 116 | 123 | 103 | 92.5 | 120 | 112 | growth at 10 µM (SF-295): 115%; growth at 10 µM (U-251): 101% |
| Nc1c(C(=O)N(c2ccccc2)c2ccccc2)sc2nc3c(cc12)C(=O)CCC3 | 113 | 108 | 99.3 | 68.6 | 110 | 104 | 103 | 94.2 | 101 | 105 | 84.5 | 117 | 55.4 | 106 | 55.6 | 79 | 116 | 90.2 | 94.2 | 116 | growth at 10 µM (SF-295): 107% |
